Measured values published in ChEMBL document CHEMBL3232885, “Synthesis, characterization and pharmacological screening of some novel 5-imidazopyrazole incorporated polyhydroquinoline derivatives” (Eur J Med Chem, 2014).
Converted amounts (≈) assume the structure as drawn.

Assays:
Aspergillus fumigatus = test: Antifungal activity against Aspergillus fumigatus MTCC 3008 assessed as growth inhibition after 24 to 48 hrs by broth microdilution method; type: functional
Procedure, shortened: (§1)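 Fungal nutrition used Sabouraud Dextrose broth with inoculum at 10⁸ CFU mL⁻¹ by turbidity. Serial compound dilutions were made in 2% DMSO in water. Growth was noted on subculture after 24 and 48 h. MIC was taken as the highest dilution preventing visible turbidity after spot subculture.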

Candida albicans = test: Antifungal activity against Candida albicans MTCC 227 assessed as growth inhibition after 24 to 48 hrs by broth microdilution method; type: functional; procedure, shortened: as §1
Escherichia coli = test: Antibacterial activity against Escherichia coli MTCC 443 assessed as growth inhibition after 24 to 48 hrs by broth microdilution method; type: functional
Procedure, shortened: (§2)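 Bacteria were grown in Mueller-Hinton broth with inoculum adjusted to 10⁸ CFU mL⁻¹ by turbidity. Compounds were serially diluted in 2% aqueous DMSO and incubated at 37 °C overnight. Growth was checked by subculture at 24 and 48 h. MIC was taken as the highest dilution with no turbidity after spot subculture.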

[1] = system: Mycobacterium tuberculosis; test: Antitubercular activity against Mycobacterium tuberculosis H37Rv assessed as inhibition of colony formation at 100 ug/mL after 2 to 4 weeks by Lowensteine-Jensen method relative to control; type: functional
Salmonella typhi = test: Antibacterial activity against Salmonella typhi MTCC 98 assessed as growth inhibition after 24 to 48 hrs by broth microdilution method; type: functional, Salmonella enterica subsp. enterica serovar Typhi; conditions: Salmonella enterica
[2] = system: Mycobacterium tuberculosis; test: Antitubercular activity against Mycobacterium tuberculosis H37Rv assessed as inhibition of colony formation at 250 ug/mL after 2 to 4 weeks by Lowensteine-Jensen method relative to control; type: functional
Vibrio cholerae = test: Antibacterial activity against Vibrio cholerae MTCC 3906 assessed as growth inhibition after 24 to 48 hrs by broth microdilution method; type: functional
Bacillus subtilis = test: Antibacterial activity against Bacillus subtilis MTCC 441 assessed as growth inhibition after 24 to 48 hrs by broth microdilution method; type: functional; procedure, shortened: as §2
Plasmodium falciparum = test: Antimalarial activity against chloroquine/quinine sensitive Plasmodium falciparum assessed as parasite growth inhibition after 48 hrs; type: functional, organism-based
Clostridium tetani = test: Antibacterial activity against Clostridium tetani MTCC 449 assessed as growth inhibition after 24 to 48 hrs by broth microdilution method; type: functional
Streptococcus pneumoniae = test: Antibacterial activity against Streptococcus pneumoniae MTCC 1936 assessed as growth inhibition after 24 to 48 hrs by broth microdilution method; type: functional; procedure, shortened: as §2

Compound | MIC (Aspergillus fumigatus) | MIC (Candida albicans) | MIC (Escherichia coli) | inhibition at 100 µg/mL [1] | MIC (Salmonella typhi) | inhibition at 250 µg/mL [2] | MIC (Vibrio cholerae) | MIC (Bacillus subtilis) | IC50 (Plasmodium falciparum) | MIC (Clostridium tetani) | MIC (Streptococcus pneumoniae)
NYSTATIN | 500 µg/mL | 100 µg/mL |  |  |  |  |  |  |  |  | 
CCOC(=O)C1=C(N)N(c2ccc(O)cc2)C2=C(C(=O)CCC2)C1c1c(C)nn(-c2ccccc2)c1-n1ccnc1 (configuration not stated) | 500 µg/mL (≈ 908 µM) | 500 µg/mL (≈ 908 µM) | 62.5 µg/mL (≈ 114 µM) | 37% | 200 µg/mL (≈ 363 µM) | 41% | 200 µg/mL (≈ 363 µM) | 200 µg/mL (≈ 363 µM) | 0.067 µg/mL (≈ 0.122 µM) | 200 µg/mL (≈ 363 µM) | 250 µg/mL (≈ 454 µM)
Cc1nn(-c2ccccc2)c(-n2ccnc2)c1C1C(C(N)=O)=C(N)N(c2cccc(O)c2)C2=C1C(=O)CC(C)(C)C2 (configuration not stated) | 500 µg/mL (≈ 910 µM) | 500 µg/mL (≈ 910 µM) | 125 µg/mL (≈ 227 µM) | 75% | 200 µg/mL (≈ 364 µM) | 84% | 200 µg/mL (≈ 364 µM) | 200 µg/mL (≈ 364 µM) | 0.57 µg/mL (≈ 1.04 µM) | 200 µg/mL (≈ 364 µM) | 125 µg/mL (≈ 227 µM)
Cc1nn(-c2ccccc2)c(-n2ccnc2)c1C1C(C(N)=O)=C(N)N(c2ccc(O)cc2)C2=C1C(=O)CC(C)(C)C2 (configuration not stated) | 1000 µg/mL (≈ 1820 µM) | 500 µg/mL (≈ 910 µM) | 250 µg/mL (≈ 455 µM) | 61% | 125 µg/mL (≈ 227 µM) | 70% | 250 µg/mL (≈ 455 µM) | 200 µg/mL (≈ 364 µM) | 0.057 µg/mL (≈ 0.104 µM) | 250 µg/mL (≈ 455 µM) | 250 µg/mL (≈ 455 µM)
Cc1nn(-c2ccccc2)c(-n2ccnc2)c1C1C(C#N)=C(N)N(c2ccc(Cl)cc2)C2=C1C(=O)CC(C)(C)C2 (configuration not stated) | 500 µg/mL (≈ 909 µM) | > 1000 µg/mL | 500 µg/mL (≈ 909 µM) | 76% | 500 µg/mL (≈ 909 µM) | 84% | 250 µg/mL (≈ 454 µM) | 200 µg/mL (≈ 364 µM) | 0.073 µg/mL (≈ 0.133 µM) | 125 µg/mL (≈ 227 µM) | 125 µg/mL (≈ 227 µM)
O=C(N[C@H](CO)[C@H](O)c1ccc([N+](=O)[O-])cc1)C(Cl)Cl [CHLORAMPHENICOL] |  |  | 10 µg/mL (≈ 30.9 µM) |  | 50 µg/mL (≈ 155 µM) |  | 50 µg/mL (≈ 155 µM) | 50 µg/mL (≈ 155 µM) |  | 25 µg/mL (≈ 77.4 µM) | 100 µg/mL (≈ 309 µM)
O=C(O)c1cn(C2CC2)c2cc(N3CCNCC3)c(F)cc2c1=O [CIPROFLOXACIN] |  |  |  |  | 10 µg/mL (≈ 30.2 µM) |  | 50 µg/mL (≈ 151 µM) | 100 µg/mL (≈ 302 µM) |  |  | 
CCOC(=O)C1=C(N)N(c2ccc(OC)cc2)C2=C(C(=O)CC(C)(C)C2)C1c1c(C)nn(-c2ccccc2)c1-n1ccnc1 (configuration not stated) | 1000 µg/mL (≈ 1690 µM) | 1000 µg/mL (≈ 1690 µM) | 100 µg/mL (≈ 169 µM) | 20% | 200 µg/mL (≈ 337 µM) | 25% | 250 µg/mL (≈ 422 µM) | 125 µg/mL (≈ 211 µM) | 1.49 µg/mL (≈ 2.51 µM) | 250 µg/mL (≈ 422 µM) | 100 µg/mL (≈ 169 µM)
Cc1nn(-c2ccccc2)c(-n2ccnc2)c1C1C(C(N)=O)=C(N)N(c2ccccc2)C2=C1C(=O)CC(C)(C)C2 (configuration not stated) | 1000 µg/mL (≈ 1870 µM) | 250 µg/mL (≈ 468 µM) | 200 µg/mL (≈ 375 µM) | 4% | 250 µg/mL (≈ 468 µM) | 7% | 250 µg/mL (≈ 468 µM) | 125 µg/mL (≈ 234 µM) | 0.62 µg/mL (≈ 1.16 µM) | 125 µg/mL (≈ 234 µM) | 200 µg/mL (≈ 375 µM)
Cc1nn(-c2ccccc2)c(-n2ccnc2)c1C1C(C#N)=C(N)N(c2ccccc2)C2=C1C(=O)CC(C)(C)C2 (configuration not stated) | 500 µg/mL (≈ 970 µM) | 1000 µg/mL (≈ 1940 µM) | 100 µg/mL (≈ 194 µM) | 28% | 125 µg/mL (≈ 242 µM) | 33% | 100 µg/mL (≈ 194 µM) | 250 µg/mL (≈ 485 µM) | 1.08 µg/mL (≈ 2.1 µM) | 500 µg/mL (≈ 970 µM) | 500 µg/mL (≈ 970 µM)
C=C[C@H]1CN2CC[C@H]1C[C@H]2[C@H](O)c1ccnc2ccc(OC)cc12 [QUININE] |  |  |  |  |  |  |  |  | 0.268 µg/mL (≈ 0.826 µM) |  | 
Cc1nn(-c2ccccc2)c(-n2ccnc2)c1C1C(C(N)=O)=C(N)N(c2ccc(Cl)cc2)C2=C1C(=O)CC(C)(C)C2 (configuration not stated) | 1000 µg/mL (≈ 1760 µM) | 250 µg/mL (≈ 440 µM) | 250 µg/mL (≈ 440 µM) | 66% | 250 µg/mL (≈ 440 µM) | 75% | 500 µg/mL (≈ 880 µM) | 200 µg/mL (≈ 352 µM) | 0.059 µg/mL (≈ 0.104 µM) | 200 µg/mL (≈ 352 µM) | 200 µg/mL (≈ 352 µM)
Cc1ccc(N2C(N)=C(C(N)=O)C(c3c(C)nn(-c4ccccc4)c3-n3ccnc3)C3=C2CC(C)(C)CC3=O)cc1 (configuration not stated) | 250 µg/mL (≈ 456 µM) | > 1000 µg/mL | 200 µg/mL (≈ 365 µM) | 30% | 200 µg/mL (≈ 365 µM) | 35% | 250 µg/mL (≈ 456 µM) | 250 µg/mL (≈ 456 µM) | 1.02 µg/mL (≈ 1.87 µM) | 200 µg/mL (≈ 365 µM) | 250 µg/mL (≈ 456 µM)
Cc1ccc(N2C(N)=C(C#N)C(c3c(C)nn(-c4ccccc4)c3-n3ccnc3)C3=C2CC(C)(C)CC3=O)cc1 (configuration not stated) | 1000 µg/mL (≈ 1890 µM) | 1000 µg/mL (≈ 1890 µM) | 200 µg/mL (≈ 378 µM) | 80% | 62.5 µg/mL (≈ 118 µM) | 90% | 250 µg/mL (≈ 472 µM) | 100 µg/mL (≈ 189 µM) | 1.07 µg/mL (≈ 2.03 µM) | 100 µg/mL (≈ 189 µM) | 125 µg/mL (≈ 236 µM)
CCOC(=O)C1=C(N)N(c2ccc(C)cc2)C2=C(C(=O)CC(C)(C)C2)C1c1c(C)nn(-c2ccccc2)c1-n1ccnc1 (configuration not stated) | > 1000 µg/mL | 1000 µg/mL (≈ 1730 µM) | 125 µg/mL (≈ 217 µM) | 6% | 100 µg/mL (≈ 173 µM) | 12% | 100 µg/mL (≈ 173 µM) | 250 µg/mL (≈ 434 µM) | 1.79 µg/mL (≈ 3.1 µM) | 250 µg/mL (≈ 434 µM) | 100 µg/mL (≈ 173 µM)
CCOC(=O)C1=C(N)N(c2ccc(O)cc2)C2=C(C(=O)CC(C)(C)C2)C1c1c(C)nn(-c2ccccc2)c1-n1ccnc1 (configuration not stated) | > 1000 µg/mL | 500 µg/mL (≈ 864 µM) | 200 µg/mL (≈ 346 µM) | 12% | 200 µg/mL (≈ 346 µM) | 20% | 200 µg/mL (≈ 346 µM) | 62.5 µg/mL (≈ 108 µM) | 0.096 µg/mL (≈ 0.166 µM) | 200 µg/mL (≈ 346 µM) | 250 µg/mL (≈ 432 µM)
CCOC(=O)C1=C(N)N(c2ccc(Cl)cc2)C2=C(C(=O)CC(C)(C)C2)C1c1c(C)nn(-c2ccccc2)c1-n1ccnc1 (configuration not stated) | 500 µg/mL (≈ 837 µM) | > 1000 µg/mL | 100 µg/mL (≈ 167 µM) | 58% | 100 µg/mL (≈ 167 µM) | 63% | 200 µg/mL (≈ 335 µM) | 100 µg/mL (≈ 167 µM) | 0.057 µg/mL (≈ 0.0955 µM) | 125 µg/mL (≈ 209 µM) | 125 µg/mL (≈ 209 µM)
Cc1nn(-c2ccccc2)c(-n2ccnc2)c1C1C(C#N)=C(N)N(c2ccccc2O)C2=C1C(=O)CC(C)(C)C2 (configuration not stated) | 500 µg/mL (≈ 941 µM) | 1000 µg/mL (≈ 1880 µM) | 250 µg/mL (≈ 470 µM) | 38% | 250 µg/mL (≈ 470 µM) | 45% | 125 µg/mL (≈ 235 µM) | 100 µg/mL (≈ 188 µM) | 0.71 µg/mL (≈ 1.34 µM) | 200 µg/mL (≈ 376 µM) | 125 µg/mL (≈ 235 µM)
CCn1cc(C(=O)O)c(=O)c2cc(F)c(N3CCNCC3)cc21 [NORFLOXACIN] |  |  | 50 µg/mL (≈ 157 µM) |  | 50 µg/mL (≈ 157 µM) |  | 50 µg/mL (≈ 157 µM) | 25 µg/mL (≈ 78.3 µM) |  | 25 µg/mL (≈ 78.3 µM) | 250 µg/mL (≈ 783 µM)
COC1=CC(=O)C[C@@H](C)[C@]12Oc1c(Cl)c(OC)cc(OC)c1C2=O [GRISEOFULVIN] | 100 µg/mL (≈ 283 µM) | 100 µg/mL (≈ 283 µM) |  |  |  |  |  |  |  |  | 
CC1(C)S[C@@H]2[C@H](NC(=O)[C@H](N)c3ccccc3)C(=O)N2[C@H]1C(=O)O [AMPICILLIN] |  |  | 10 µg/mL (≈ 28.6 µM) |  | 10 µg/mL (≈ 28.6 µM) |  | 50 µg/mL (≈ 143 µM) | 100 µg/mL (≈ 286 µM) |  | 100 µg/mL (≈ 286 µM) | 100 µg/mL (≈ 286 µM)
CO[C@H]1/C=C/O[C@@]2(C)Oc3c(C)c(O)c4c(O)c(c(/C=N/N5CCN(C)CC5)c(O)c4c3C2=O)NC(=O)/C(C)=C\C=C\[C@H](C)[C@H](O)[C@@H](C)[C@@H](O)[C@@H](C)[C@H](OC(C)=O)[C@@H]1C [RIFAMPIN] |  |  |  | 98% |  | 98% |  |  |  |  | 
